Measured values from ChEMBL document CHEMBL1629493, “Synthesis and cytostatic activity of purine nucleosides derivatives of allofuranose” (Eur J Med Chem, 2010).

Key:
Format in all cases: functional, cell-based
MCF7 = test: Cytostatic activity against human MCF7 cells after 96 hrs by colorimetric microculture assay; conditions: MCF7, 96 h
Method in brief: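 MCF-7 cells at 10⁴ per well, preincubated 24 h, then treated at 37 °C for 96 h with varying doses dissolved in DMSO alongside DMSO controls. Read-out: MTT colorimetry at 595 nm, viability as a fraction of control absorbance. IC50 fitted from concentration-effect curves; three experiments, mean with standard deviation.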

HeLa = test: Cytostatic activity against human HeLa 229 cells after 48 hrs by colorimetric microculture assay
Method in brief: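 HeLa-229 cells plated at 4 × 10³ per well and cultured 24 h before treatment at 37 °C for 48 h with varying doses in DMSO, DMSO controls included. MTT colour measured at 595 nm. Percent viability relative to control; IC50 from concentration-effect curves. Mean of three experiments, SD given.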

HL-60 = test: Cytostatic activity against human HL60 cells after 24 hrs by colorimetric microculture assay; conditions: HL-60, 24 h
Method in brief: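 MTT assay: HL-60 cells seeded at 10⁴ per well, grown 24 h in culture medium, then exposed at 37 °C for 24 h to varying doses of compounds dissolved in DMSO, with DMSO controls. Absorbance read at 595 nm. Viability taken as treated over control absorbance. IC50 derived from concentration-effect curves; means of three experiments with standard deviation.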

| SMILES | IC50 (MCF7) [µM] | IC50 (HeLa) [µM] | IC50 (HL-60) [µM] |
| --- | --- | --- | --- |
| CNc1nc(Cl)nc2c1ncn2[C@@H]1O[C@H]([C@H](O)CO)[C@@H](O)[C@H]1O | > 100 | > 100 | > 100 |
| OC[C@@H](O)[C@H]1O[C@@H](n2cnc3c(Cl)ncnc32)[C@H](O)[C@@H]1O | > 100 | > 100 | > 100 |
| Nc1nc(Cl)nc2c1ncn2[C@@H]1O[C@H]([C@H](O)CO)[C@@H](O)[C@H]1O | > 100 | > 100 | > 100 |
| CC(=O)OC[C@@H](OC(C)=O)[C@H]1O[C@@H](n2cnc3c(Cl)ncnc32)[C@H](OC(C)=O)[C@@H]1OC(C)=O | > 100 | > 100 | 79.3 |
| CC(=O)OC[C@@H](OC(C)=O)[C@H]1O[C@@H](n2cnc3c(-c4ccccc4)ncnc32)[C@H](OC(C)=O)[C@@H]1OC(C)=O | > 100 | > 100 | > 100 |
| Nc1ncnc2c1ncn2[C@@H]1O[C@H]([C@H](O)CO)[C@@H](O)[C@H]1O | > 100 | > 100 | > 100 |
| CC(=O)OC[C@@H](OC(C)=O)[C@H]1O[C@@H](n2cnc3c(N)nc(Cl)nc32)[C@H](OC(C)=O)[C@@H]1OC(C)=O | > 100 | > 100 | > 100 |
| OC[C@@H](O)[C@H]1O[C@@H](n2cnc3c(-c4ccccc4)ncnc32)[C@H](O)[C@@H]1O | > 100 | > 100 | > 100 |
| CC(=O)O[C@H]1[C@@H](OC(C)=O)[C@H](n2cnc3c(Cl)nc(Cl)nc32)O[C@@H]1[C@H](O)CO | 36.3 | 36.3 | 45 |
| CC(=O)OC[C@@H](OC(C)=O)[C@H]1O[C@@H](n2cnc3c(Cl)nc(Cl)nc32)[C@H](OC(C)=O)[C@@H]1OC(C)=O | 22.4 | 24.2 | 16.1 |
| OC[C@@H](O)[C@H]1O[C@@H](n2cnc3c(Cl)nc(Cl)nc32)[C@H](O)[C@@H]1O | 54.2 | 47.1 | > 100 |
| CNc1ncnc2c1ncn2[C@@H]1O[C@H]([C@H](O)CO)[C@@H](O)[C@H]1O | > 100 | > 100 | > 100 |
| CCOc1nc(Cl)nc2c1ncn2[C@@H]1O[C@H]([C@H](O)CO)[C@@H](O)[C@H]1O | > 100 | > 100 | > 100 |
